Source: PubChem (Sanford-Burnham Center for Chemical Genomics)
Sampled rows, rich in hits. Any-hit rate of the full collection: about 1.7%.
STEP block – inhibitors of human striatal-enriched phosphatase STEP | P54829 | recombinant STEP, OMFP fluorogenic substrate, fluorescence | inhibition, % at 20 µM | hit rate 0.25% among 360,000 | AID 588621;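 active = inhibition at 20 µM, scaled per plate between control wells, above about 37%, limit read from the data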
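Also added – OMFP at 25 µM · Test system – STEP tyrosine phosphatase · Technique – FITC-channel fluorescence of OMFP product · Schedule – 20 min at room temperature, dark · Evaluation – control-normalized % inhibition with plate pattern correction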
SUMO1 PPI mod – alters human SUMO1 binding to SIM partners | P63165 | inhibition, % at 20 µM | AID 602429 | hit rate 0.33% among 360,000 | SUMO1 binding to a labelled peptide, TR-FRET, 1 h; in the data active = inhibition above about 37%
Target sequence (P63165 whole entry, looked up): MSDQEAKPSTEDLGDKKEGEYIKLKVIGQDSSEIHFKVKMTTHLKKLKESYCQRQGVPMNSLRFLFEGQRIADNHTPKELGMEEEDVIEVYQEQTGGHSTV
Scp1 inh – inhibitors of human Scp-1 phosphatase | Q9GZU7 | hit rate 0.88% among 340,000 | inhibition, % at 20 µM | Recombinant Scp1, phosphopeptide, malachite green phosphate absorbance;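 active = inhibition above about 50% at 20 µM, limit read from the data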
Target sequence (Q9GZU7 76-261 limits assumed): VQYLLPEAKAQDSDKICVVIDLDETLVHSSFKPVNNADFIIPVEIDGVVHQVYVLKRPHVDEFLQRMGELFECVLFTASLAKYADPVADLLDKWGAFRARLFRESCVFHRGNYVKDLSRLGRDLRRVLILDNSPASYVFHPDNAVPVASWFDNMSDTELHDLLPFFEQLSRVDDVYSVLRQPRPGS
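Test system: SCP-1 phosphatase catalytic domain, residues 76-261; measured by: colorimetric phosphate reagent with accelerator and stabiliser, absorbance at 630 nm; timing: enzyme reaction 45 min at room temperature, colour 5 min, stabilisation 30 min; also added: Phosphorylated 17-residue peptide substrate; compound dosing: one concentration, 20 µM, with 1.0% DMSO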
DNMT1 block – DNMT1 (human) enzyme inhibition; inhibition (reported as % activation of signal), % at 10 µM; DNMT1 molecular beacon, Hinp1I cleavage, fluorescence; P26358; hit rate 0.83% among 360,000; in the data active = inhibition above about 50%
LMPTP inh – blocks human LMPTP phosphatase. P24666. recombinant LMPTP-A, OMFP fluorogenic substrate, fluorescence intensity. inhibition, % at 20 µM. hit rate 0.22% among 360,000. AID 651560;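 active = compounds that cut the enzyme signal by at least half of the control window in the single-dose screen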
Target sequence (P24666 whole entry, looked up): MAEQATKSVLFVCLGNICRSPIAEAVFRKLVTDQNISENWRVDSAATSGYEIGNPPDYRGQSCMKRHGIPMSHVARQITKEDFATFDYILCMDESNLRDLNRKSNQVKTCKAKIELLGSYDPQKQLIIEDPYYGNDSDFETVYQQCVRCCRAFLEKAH
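Test system: LMPTP-A phosphatase enzyme; input: 0.625 nM LMPTP-A final; reagent: OMFP substrate, 400 µM final; compound dosing: 20 µM single dose, 3% DMSO; incubation: 50 min dark incubation at room temperature; measured by: endpoint fluorescence intensity from OMFP dephosphorylation; measure: % inhibition relative to no-enzyme and uninhibited control wells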
Scp1 confirm – Scp-1 (human) inhibition, single-dose confirmed; shares compounds with Scp1 inh; recombinant SCP-1 catalytic domain, phosphate release, malachite green absorbance; inhibition, % at 20 µM; hit rate 61% among 2,500; AID 540281
Scp-1 MG ctr – colorimetric interference in Scp-1 counter-screen; shares compounds with Scp1 inh; Colorimetric interference counterscreen, malachite green absorbance 630 nm; apparent inhibition (interference), % at 20 µM; 2,500 tested, under 10 active; AID 540313;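 note: compounds added after enzyme reaction finished so only phosphate colour detection is probed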
Scp-1 Tm shift – binds human Scp-1, shifting its melting temperature. shares compounds with Scp1 inh. Recombinant SCP1, Sypro Orange thermal shift Tm. thermal shift relative to vanadate control, % at 40 µM. hit rate 25% among 1,500. AID 540329;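 active = substances whose mean melting-temperature shift, as a percentage of the reference inhibitor's shift, reaches about 5.3%, limit read from the data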
Numbers stand for hits; – = inactive; · = no result given.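 Rule for the calls, unless noted: active = inhibition of at least 30% at 20 µM; inactive = the rest.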

SMILES	STEP block	SUMO1 PPI mod	Scp1 inh	DNMT1 block	LMPTP inh	Scp1 confirm	Scp-1 MG ctr	Scp-1 Tm shift
C[C@@H]1CN([C@@H](C)CO)C(=O)c2cc(NS(C)(=O)=O)ccc2O[C@@H]1CN(C)Cc1ccc(C(F)(F)F)cc1	–	–	58	–	–	–	–	·
O=C(O)c1cccc(S(=O)(=O)Nc2ccc(-c3ccccc3)cc2)c1	–	–	–	–	–	·	·	·
N/C(=N/OC(=O)c1cccc([N+](=O)[O-])c1)c1cccc([N+](=O)[O-])c1	–	–	95	–	–	75	–	6.6
COc1cccc(NC(=O)c2cc(-c3ccco3)nc3ccccc23)c1	–	–	66	–	–	31	–	–
COc1ccccc1CNc1nc(NCc2cccc(OC)c2OC)c2sccc2n1	–	–	·	–	–	·	·	·
COc1ccc(C2C(C#N)=C(N)OC3=C2C(=O)CC(C)(C)C3)c(OC)c1OC (centres undefined)	–	–	51	–	–	–	–	·
CCn1c(CN2CCN(c3ccc(OC)cc3)CC2)nc2cc(S(=O)(=O)N(C)C)ccc21	–	–	–	–	–	·	·	·
O=C(CN1C(=O)/C(=C2/SC(=S)N(CCS(=O)(=O)O)C2=O)c2ccccc21)Nc1cccc(C(F)(F)F)c1	–	–	84.4	–	–	84.6	–	885.4
COc1ccccc1NC(=O)CN1C(=O)COc2ccc(C)cc21	–	–	–	–	–	·	·	·
O=[N+]([O-])c1ccc(N=Nc2ncc[nH]2)cc1	–	–	–	–	–	·	·	·
N#CC1C(=O)NC(=O)C(C#N)C12CCCC2 (centres undefined)	–	–	·	–	–	·	·	·
CCC(C)C1Nc2ccc(C(=O)NCCc3ccc(OC)c(OC)c3)cc2NC1=O (centres undefined)	–	–	–	–	–	–	–	·
CC1=C(C(=O)N2CCCC(N3CCN(c4ccccc4F)CC3)C2)OCCO1 (centres undefined)	–	–	–	–	–	·	·	·
Cn1c(SCC(=O)Nc2ncc(C(F)(F)F)cc2Cl)nnc1-c1ccc(Cl)cc1	–	–	62	–	–	–	–	·
CC(C)(C)c1ccc(C(=O)N/N=C/c2ccc(OCCCF)cc2)cc1	–	–	–	–	–	·	·	·
C#CCOCC1CNC(=S)O1 (centres undefined)	–	–	·	–	–	·	·	·
CCC(Cc1ccccc1)NC(=O)C1CCN(S(=O)(=O)c2ccc3c(c2)CC(C)N3C(C)=O)CC1 (centres undefined)	–	–	–	–	–	·	·	·
CCOc1cc(C2C3=C(CC(C)(C)CC3=O)N(CCOC)C3=C2C(=O)CC(C)(C)C3)ccc1OC	–	–	54	–	–	–	–	·
COc1ccc(CNC(=O)CSc2nnc3c(n2)[nH]c2ccc(F)cc23)cc1	–	–	62	–	–	31	–	–
CCOC(=O)[C@]12CCCC=C1N(Cc1ccc(Cl)cc1Cl)C(=O)[C@H](CC(=O)NCC13CC4CC(CC(C4)C1)C3)C2	·	–	·	·	–	·	·	·
Fc1ccc(Sc2ccccc2CNC2=NCCN2)cc1	–	–	52	–	–	84	–	–
C=CCSc1nnc(NC(=O)CSc2nc(CCC)cc(=O)[nH]2)s1	–	–	53	–	–	–	–	·
CC(=O)c1cccc(NC(=O)CCc2nnc3ccc(NCc4ccco4)nn23)c1	–	–	59	–	–	43	–	–
O=[N+]([O-])c1ccc(/C=N/Nc2ncc(-c3ccccc3)cn2)cc1	–	–	67.5	–	–	–	–	·
CC(C)c1ccc(NC(=O)c2cc([N+](=O)[O-])ccc2N2CCOCC2)cc1	–	–	55	–	–	–	–	·
SMILES	STEP block	SUMO1 PPI mod	Scp1 inh	DNMT1 block	LMPTP inh	Scp1 confirm	Scp-1 MG ctr	Scp-1 Tm shift
Oc1c(Br)cc(/C=N/n2c(-c3ccccc3)n[nH]c2=S)c(O)c1Br	–	–	78.7	–	–	88.3	–	–
Cc1ccc(/C=N/NC(=O)C(O)c2ccccc2)o1 (centres undefined)	–	–	–	–	–	·	·	·
Cn1ccsc1=NC(=O)c1ccc(Cl)c([N+](=O)[O-])c1	–	–	54	–	–	–	–	·
COc1ccc(C(=O)OCC(=O)NCc2ccco2)cc1OC	–	–	56	–	–	53	–	–
O=c1c2ccccc2ncn1-c1ccc([N+](=O)[O-])cc1Cl	–	–	–	–	–	·	·	·
C[C@H](CO)N1C[C@H](C)[C@@H](CN(C)S(=O)(=O)c2ccc(F)cc2)Oc2ccc(NC(=O)Nc3ccccc3)cc2C1=O	–	–	–	–	–	·	·	·
Cn1cccc/c1=N\c1cccc[n+]1C	–	–	107	–	–	–	–	·
CN(C(=O)CCN1C(=O)/C(=C/c2ccccc2)SC1=S)C1CCS(=O)(=O)C1 (centres undefined)	–	80	76	–	–	–	–	·
Oc1ccc(C=Nc2ccc(N3CCOCC3)cc2)c(O)c1	–	–	52	–	–	45	–	–
N#Cc1cccc(NC(=O)COC(=O)c2ccc[n+]([O-])c2)c1	–	–	–	–	–	·	·	·
Cc1c(C(=O)O)oc2ccc(S(=O)(=O)NCCC3=CCCCC3)cc12	–	–	52	–	–	–	–	·
Cc1ccc(CN2CC(C(=O)Nc3nc(C)cs3)CC2=O)cc1 (centres undefined)	–	–	·	–	–	·	·	·
Cc1ccccc1OCCn1cc(C=O)c2ccccc21	–	–	–	–	–	·	·	·
Cc1nc2cc(-c3ccc(F)cc3)[nH]n2c(=O)c1C	–	–	–	–	–	·	·	·
C=CCn1c(SCc2nc3sc(C(=O)O)c(C)c3c(=O)[nH]2)nnc1-c1ccc(F)cc1	–	–	–	–	–	·	·	·
CCCn1c(CN2CCN(C(=O)c3ccco3)CC2)nc2cc(S(=O)(=O)N(C)C)ccc21	–	–	51	–	–	–	–	·
COc1cccc(OCc2cc(C(=O)N(C)Cc3nccn3C)no2)c1	–	–	–	–	–	·	·	·
CC1CCN(C(=O)COC(=O)Cn2cnc3ccccc32)CC1	–	–	–	–	–	·	·	·
N#C/C(=C/c1ccccc1OCc1ccc(F)cc1)c1ccc(C(=O)O)cc1	–	–	65	–	–	–	–	·
COc1ccccc1OCC(=O)Nc1ccncc1	–	–	–	–	–	·	·	·
CCc1ccc(OCC(=O)NNC(=O)c2ccc(NC(=O)C3CC3)cc2)cc1	–	–	52	–	–	78	–	–
O=C(COc1ccc(Cl)cc1)Nc1cccc(S(=O)(=O)NC2=NCCCCC2)c1	–	–	–	–	–	·	·	·
CCCCc1c(CCC)c(=N)c2ccccc2n1C	–	–	91.0	–	–	–	–	·
O=C1CCN(Cc2ccccc2)S(=O)(=O)c2ccc(F)cc21	–	–	52	–	–	–	–	·
